Like-named read-outs stand apart in the source and are kept apart here.
Key:
liposarcoma [1] = conditions: cited from earlier work
[2] = Steady-state plasma pharmacokinetics, phase I trial; format: in vivo, human; conditions: for Mean peak plasma level: steady state; for AUC: po
Procedure, shortened: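 Liposarcoma patients took oral test compound twice daily with food. On day 8 of cycle 1, EDTA blood was drawn predose and 0.5–8 h post-dose, iced, spun within 1 h and stored as plasma at ≤ –20 °C. Parent and active metabolite were extracted by protein precipitation/organic extraction (reserpine internal standard) and quantified by LC–MS/MS in positive-ion MRM. Non-compartmental Cmax/Tmax; linear/log trapezoidal AUC.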

HIV = conditions: cited from earlier work
SREBP-1 = conditions: in the absence of increased gene expression; cited from earlier work
liposarcoma [3] = conditions: cited from earlier work; remark: listed apart in the source
liposarcoma xenograft = conditions: murine liposarcoma xenograft; cited from earlier work
liposarcoma [4] = assay: Tumor response by RECIST in subjects with liposarcoma; format: in vivo, human
[5] = RECIST, 20 subjects, all dose levels

Cc1c(O)cccc1C(=O)N[C@@H](CSc1ccccc1)[C@H](O)CN1C[C@H]2CCCC[C@H]2C[C@H]1C(=O)NC(C)(C)CO [M8]
anticancer activity relative to parent molecule (liposarcoma [1]): comparable to its parent molecule | time to peak plasma concentration ([2]; 3,000 mg nelfinavir twice daily): 4 to 6 h | time to peak plasma concentration ([2]; 4,250 mg nelfinavir twice daily): 2 h | activity in suppressing HIV replication relative to parent drug (HIV): as pharmacologically active as the parent drug

Cc1c(O)cccc1C(=O)N[C@@H](CSc1ccccc1)[C@H](O)CN1C[C@H]2CCCC[C@H]2C[C@H]1C(=O)NC(C)(C)C [nelfinavir]
precursor SREBP-1 protein expression (SREBP-1): dose-dependent increase | potency rank among HIV PIs in clonogenic assays (liposarcoma [3]): most potent HIV PI identified | effect on tumor growth (liposarcoma xenograft): inhibition of tumor growth | range where anticancer activity was demonstrated in vitro (liposarcoma [1]): 5 to 10 µM | Mean peak plasma level ([2]; Level 4, 3,000 mg twice daily oral, six subjects): 7.3 mg/L | Mean peak plasma level ([2]; Level 5, 4,250 mg twice daily oral, three subjects): 6.3 mg/L | Tmax ([2]; human, plasma, oral, 4250 mg twice daily): 2 h | AUC ([2]; human, plasma, 3000 mg twice daily): 60900 ng·h/mL | AUC ([2]; human, plasma, 4250 mg twice daily): 37700 ng·h/mL | Acute toxicity count: Blood/bone marrow, Hemoglobin (Course 1, Grade 1): 3 | Acute toxicity count: Blood/bone marrow, Leukocytes (total WBC) (Course 1, Grade 1): 2 | Acute toxicity count: Blood/bone marrow, Other (Course 1, Grade 1): 1 | Acute toxicity count: Blood/bone marrow, Platelets (Course 1, Grade 1): 1 | Acute toxicity count: Cardiac arrhythmia ventricular arrhythmia (Course 1, Grade 1): 1 | Acute toxicity count: Laboratory, Bicarbonate, serum-low (Course 1, Grade 1): 1 | Acute toxicity count: Laboratory, Cholesterol, serum-high (Course 1, Grade 1): 2 | Acute toxicity count: Laboratory, Glucose, serum-high (Course 1, Grade 1): 1 | Acute toxicity count: Laboratory, Potassium, serum-low (Course 1, Grade 1): 2 | Acute toxicity count: Laboratory, Triglyceride, serum-high (Course 1, Grade 1): 2 | Acute toxicity count: Blood/bone marrow, Hemoglobin (Course 1, Grade 2): 1 | Acute toxicity count: Blood/bone marrow, Lymphopenia (Course 1, Grade 2): 1 | Acute toxicity count: Laboratory, Glucose, serum-high (Course 1, Grade 2): 1 | Acute toxicity count: Laboratory, Lipase (Course 1, Grade 3): 1 | Acute toxicity count: Blood/bone marrow, Hemoglobin (Subsequent courses, Grade 1): 2 | Acute toxicity count: Blood/bone marrow, Lymphopenia (Subsequent courses, Grade 1): 1 | Acute toxicity count: Blood/bone marrow, Platelets (Subsequent courses, Grade 1): 1 | Acute toxicity count: Blood/bone marrow, Hemoglobin (Subsequent courses, Grade 2): 2 | Acute toxicity count: Blood/bone marrow, Neutrophils (Subsequent courses, Grade 2): 1 | Acute toxicity count: Blood/bone marrow, Leukocytes (total WBC) (human, in vivo): 1 | Acute toxicity count: Constitutional, Fatigue (human, in vivo): 1 | Acute toxicity count: Constitutional, Weight loss (human, in vivo): 1 | Acute toxicity count: Dermatology/skin, Other (human, in vivo): 1 | Acute toxicity count: Dermatology/skin, Rash/desquamation (human, in vivo): 1 | Acute toxicity count: Gastrointestinal, Anorexia (human, in vivo): 1 | Acute toxicity count: Gastrointestinal, Diarrhea (human, in vivo): 7 | Acute toxicity count: Gastrointestinal, Nausea (human, in vivo): 1 | Acute toxicity count: Gastrointestinal, Vomiting (human, in vivo): 1 | Acute toxicity count: Laboratory, ALT, SGPT (human, in vivo): 1 | Acute toxicity count: Laboratory, AST, SGOT (human, in vivo): 1 | Acute toxicity count: Laboratory, Alkaline phosphatase (human, in vivo): 2 | Acute toxicity count: Laboratory, Glucose, serum-high (human, in vivo): 3 | Acute toxicity count: Laboratory, Potassium, serum-low (human, in vivo): 1 | Acute toxicity count: Laboratory, Triglyceride, serum-high (human, in vivo): 2 | Acute toxicity count: Neurology dizziness (human, in vivo): 1 | Acute toxicity count: Pain (human, in vivo): 2 | Acute toxicity count: Pulmonary dyspnea (human, in vivo): 1 | Acute toxicity count: Pulmonary, Hypoxia (human, in vivo): 1 | Acute toxicity count: Pulmonary, Other (human, in vivo): 1 | Acute toxicity count: Constitutional, Fatigue (human, in vivo, 28 days): 1 | Acute toxicity count: Dermatology/skin, Other (human, in vivo, 28 days): 1 | Acute toxicity count: Dermatology/skin, Rash/desquamation (human, in vivo, 28 days): 1 | Acute toxicity count: Gastrointestinal, Diarrhea (human, in vivo, 28 days): 2 | Acute toxicity count: Gastrointestinal, Nausea (human, in vivo, 28 days): 2 | Acute toxicity count: Gastrointestinal, Vomiting (human, in vivo, 28 days): 1 | Acute toxicity count: Hemorrhage/bleeding (human, in vivo, 28 days): 1 | Acute toxicity count: Hepatobiliary/pancreatitis (human, in vivo, 28 days): 1 | Acute toxicity count: Laboratory, ALT, SGPT (human, in vivo, 28 days): 3 | Acute toxicity count: Laboratory, AST, SGOT (human, in vivo, 28 days): 3 | Acute toxicity count: Laboratory, Album, serum-low (human, in vivo, 28 days): 1 | Acute toxicity count: Lymphatics/limb edema (human, in vivo, 28 days): 1 | MTD (up to dose Level 5 (4,250 mg twice daily)): not reached | subjects with CT partial response (PR) (liposarcoma [4]; [5]): 1 | subjects with progressive disease at initial evaluation (liposarcoma [4]; [5]): 13 | subjects with reduction in tumor size, but less than a PR (liposarcoma [4]; [5]): 1 | clinical benefit (complete response, PR, plus SD) (liposarcoma [4]; of 20 subjects): 30% | subjects with clinical benefit (complete response, PR, plus SD) (liposarcoma [4]; of 20 subjects): 6

Source: paper PMC3904496 (Cancer chemotherapy and pharmacology, 2012)
